# Data as given in PubChem BioAssay AID624467 (The Scripps Research Institute Molecular Screening Center, 2012).
# Among all 360,000 compounds or so, about 3,600 (1%) were called active. This excerpt belongs to a sample that is enriched for actives. Values without a mark were called inactive.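 How the source made its calls: active means activation above the mean activation of all test compounds in the run plus 3 SD (cut at about 38% in these data); inactive means the rest.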
# Target: Trace amine-associated receptor 1 (Homo sapiens) (UniProt Q96RJ0)
# Test: human TAAR1 agonists, primary screen, Fluo-8 calcium fluorescence, CHO RD-HGA16 cells (AID 624467)
# Settings: CHO RD-HGA16 TAAR1, Fluo-8 calcium fluorescence; at 3 µM; active compounds read high; vehicle wells 0%, saturating PEA agonist 100%
# Summary of the method: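 Repeats: no replicates (n 1) | Material: CHO-derived RD-HGA16 cells with stable Gα16 and human TAAR1 | Technique: Kinetic Fluo-8 calcium fluorescence | Schedule: 17-24 h seeding, 75 min 37 °C dye, 30 min RT | Evaluation: % activation from peak over basal fluorescence ratio, DMSO-to-PEA scaled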
# Sequence of Trace amine-associated receptor 1 (Homo sapiens) (Q96RJ0 whole entry, looked up): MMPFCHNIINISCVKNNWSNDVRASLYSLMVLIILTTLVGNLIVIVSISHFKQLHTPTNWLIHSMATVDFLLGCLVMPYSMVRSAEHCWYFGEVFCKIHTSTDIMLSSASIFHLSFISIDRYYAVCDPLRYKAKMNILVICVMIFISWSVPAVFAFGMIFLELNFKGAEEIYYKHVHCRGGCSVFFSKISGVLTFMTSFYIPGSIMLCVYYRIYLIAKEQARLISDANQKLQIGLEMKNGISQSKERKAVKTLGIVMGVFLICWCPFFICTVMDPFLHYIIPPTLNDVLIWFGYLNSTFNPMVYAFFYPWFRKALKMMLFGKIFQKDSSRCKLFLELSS
row,SMILES,activation
1,CCCCc1c(-c2ccc(Br)cc2)ncn1CCc1ccccc1OC,48% (active)
2,O=S(=O)(Nc1cc(S(=O)(=O)N2CCOCC2)ccc1N1CCCC1)c1cccs1,-2.22%
3,C[C@@H]1CN([C@H](C)CO)C(=O)CCCn2cc(nn2)CO[C@H]1CN(C)C(=O)Nc1ccc(N2CCCCC2)cc1,0.76%
4,Cc1ccc(-c2nnc(SCC(=O)N/N=C/c3cccs3)n2-c2ccc(C)cc2)cc1,2.56%
5,NC(CSC(c1ccccc1)(c1ccccc1)c1ccc(-c2ccccc2)cc1)C(=O)O (stereo not given),3.19%
6,Cc1ccsc1C(=O)NNC(=O)COc1ccc(Br)cc1,1.12%
7,COC(=O)[C@H](CCSC)NC(=O)Nc1ccc(OC)cc1,-1.88%
8,O=C(NN=Cc1ccco1)C(=O)Nc1ccc(Cl)c([N+](=O)[O-])c1,1.63%
9,O=S(=O)(c1cccs1)N1CCCc2nc(-c3ccc(Br)cc3)ccc21,1.37%
10,O=C(NNC(=S)NC(=O)c1cn(-c2ccccc2)nc1-c1ccccc1)c1ccncc1,118% (active)
11,O=C(NCc1ccccc1)[C@H]1CCCN1C(=O)[C@@H]1CCCN1C(=O)c1ccc(Cl)cc1Cl,0.11%
12,COc1ccc(CC(N)c2csc(NC(=O)NC(c3ccccc3)c3ccccc3)n2)cc1 (stereo not given),21.8%
13,O=[N+]([O-])c1ccc2[nH]c3c(c2c1)CCCC3O (stereo not given),2.87%
14,COC(=O)Cc1nnn2c1[C@H](C)[C@@H](OC)c1cc(Br)ccc1-2,0.26%
15,Cc1[nH]c2ccccc2c1CC(=O)Nc1ccc(Nc2cccnc2)c(-c2cccc(Cl)c2)c1,1.11%
16,CCCCOC(=O)CCCc1ccc([N+](=O)[O-])cc1[N+](=O)[O-],-2.61%
17,CN1CCCCC(NC(=O)C(C)(C)C)C1=O (stereo not given),3.02%
18,Cc1cccc(C)c1-n1c(C)cc(/C=C2\C(=O)NN(c3ccccc3)C2=O)c1C,38.3% (active)
19,COCCNC(=O)C1CCN(C(=O)C2CC(=O)N(c3ccc(C)cc3)C2)CC1 (stereo not given),-0.76%
20,COc1ccc(CNC(=O)c2ccc(-c3cccnc3)c3ccoc23)cc1OC,19.1%
21,Cc1ccc(C(=O)CCC(=O)N(C)CC(=O)Nc2c(Cl)cccc2Cl)cc1,-0.39%
22,CC(C)S(=O)(=O)c1csc(NC(=O)Nc2ccc(Cl)cc2)c1Cl,17.9%
23,COc1ccc(CCNCc2c(-c3ccccc3)n(C)c3ccccc23)cc1,37.6% (active)
24,O=C(NN=Cc1ccccc1O)NN=Cc1ccccc1O,43.2% (active)
25,O=C(Cn1nnc(-c2ccccc2)n1)N/N=C/c1ccc(-c2ccc(Cl)cc2)o1,-0.07%
26,COCCNC(=O)c1cc2c(Br)ccc(Br)c2nc1N,0.74%
27,CCc1ccc(/C=N/NC(=O)c2nnn(-c3nonc3N)c2CN2CCc3ccccc32)cc1,4.17%
28,COC(=O)c1ccc2nc(-c3cccc(Br)c3)c(Cc3ccccc3C(F)(F)F)n2c1,4.12%

row,SMILES,activation
1,NS(=O)(=O)c1ccc(CCNC(=O)NC2CCCCC2)cc1,1.51%
2,CC1(C)c2[nH]c3ccccc3c2C[C@H]2C(=O)N(N)CC(=O)N21,4.18%
3,CCCNC(=O)C1(C)CCN(Cc2ccc(Cl)c(Cl)c2)C1 (stereo not given),1.99%
4,CCN(CC)C(=O)CS(=O)CC(=O)Nc1cc(OCCOC)c(Cl)cc1Cl (stereo not given),5.84%
5,Cc1ccc(NC(=O)c2cnc(SCC(=O)NCC3CCCO3)n(C)c2=O)cc1 (stereo not given),1.71%
6,O=C(N[C@H](C(=O)N1CCC[C@H]1C(=O)NCCc1ccccc1Cl)c1ccccc1)c1ccccc1,57.5% (active)
7,C[C@H]1CN([C@@H](C)CO)S(=O)(=O)c2ccc(Br)cc2O[C@H]1CN(C)C(=O)c1cnccn1,1.33%
8,CC(C)OC(=O)c1cc(NC(=O)C2C3CCC(O3)C2C(=O)O)cc(C(=O)OC(C)C)c1 (stereo not given),-0.82%
9,COc1ccc(Nc2ncc(F)c(N3CCOCC3)n2)cc1,6.99%
10,Cc1nc(-c2ccc(Cl)cc2)sc1C1(C)CC(c2ccccc2F)=NO1 (stereo not given),-1.12%
11,NC(=O)c1oc2ccccc2c1NC(=O)Cc1ccccc1,10.1%
12,COc1ccc2cc(-c3[nH]ncc3CNCCn3nc(C)cc3C)ccc2c1,44% (active)
13,COc1ccccc1-c1c(C#N)c(N)nc2c1CCC2,-0.25%
14,CC(C)(C)Oc1ncc(Br)c(OC(C)(C)C)n1,1.63%
15,O=C1CCCN2N=C(SCC(=O)Nc3ccc(Br)cc3)SC2=N1,46.4% (active)
16,Nc1ccn([C@@H]2O[C@H](C(=O)N[C@H]3CCCCNC3=O)[C@@H](O)[C@H]2O)c(=O)n1,-0.44%
17,COc1cccc(NC(=O)N(C)C[C@@H]2OCc3cn(nn3)CCCC(=O)N([C@@H](C)CO)C[C@H]2C)c1,1.34%
18,CCC(c1nnnn1Cc1ccco1)N(CCc1ccccc1)Cc1cc2cccc(C)c2[nH]c1=O (stereo not given),43.8% (active)
19,COc1cccc(-c2nc3nc(C)cc(C)n3c2NC2CCCCC2)c1,1.46%
20,CCCc1nc2c(c(=O)c3ccccc3n2C)c(=O)n1C1CCCCCC1,46.7% (active)
21,COc1cccc(NC(=O)Nc2nnc(N3CCCCC3C)s2)c1 (stereo not given),0.7%
22,O=C(O)Cn1cnc2c(NCc3ccccc3)ncnc21,2.25%
23,CCCC1CCC(=NNC(=S)NCCc2ccccc2)CC1 (stereo not given),54.9% (active)
24,N#CCSc1ccccc1NC(=O)CN1C(=O)NC(CCc2ccccc2)C1=O (stereo not given),4.54%
25,CC(C)(C)n1nc(C2CC2)c(Br)c1NC(=O)c1ccccc1F,-2.19%
26,COc1ccccc1Cc1c(-c2ccc(Cl)cc2)nc2c3ccccc3ccn12,0.7%
27,Cc1ccccc1NC(=O)Cc1nc(COC(=O)c2ccc(C(F)(F)F)cc2)cs1,6.08%
